In article PMC4010123 (Neuron, 2014):
Entries after “also recorded” stand apart in the source; their conditions may differ.

Legend:
[1] = test system: hippocampal CA3-CA1 pathway (fEPSP); assay: Extracellular field recordings, CA3-CA1 fEPSP slope in hippocampal slices; assay type: cell-based, mouse; conditions: for fEPSP slope, effect of NR2B siP in presence of Ro 25–6981: Ro 25–6981 3 μM, added 10 min before Pen siP (2 μM, 30 min)
In short: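 Hippocampal slices were used; wild-type slices came from 3-month-old C57BL/6 mice. CA1 fEPSPs were evoked by bipolar Schaffer collateral stimulation (0.1 ms pulses at 0.033 Hz) at the intensity giving 50% of maximal slope. After a stable baseline, Pen-tagged test or control peptide was perfused for 30 min. Where used, Ro 25–6981 (3 μM) perfusion began 10 min before peptide. Read-out: percent change from baseline fEPSP slope.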

NR2B [2] = conditions: infusion into dorsal hippocampus; ref Zhang et al., 2008; cited from earlier work
[3] = test system: Ser1116 of NR2B phosphorylated by Cdk5; assay: P-S1116 NR2B in acute hippocampal slices; assay type: cell-based, mouse
[4] = test system: Cdk5 (substrate recombinant NR2B, Ser1116); assay: In vitro phosphorylation of Ser1116 NR2B by Cdk5; assay type: biochemical; conditions: immunoblot
[5] = test system: Cdk5-NR2B protein-protein interaction; assay: Co-immunoprecipitation of Cdk5 and NR2B from hippocampal slices; assay type: cell-based, mouse; conditions: 4 pooled slices per sample
In short: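 Acute mouse hippocampal slices were treated in Mg2+-free Krebs buffer with test peptide, scrambled peptide or Cdk5 inhibitor. Four slices were pooled per sample for NR2B–Cdk5 co-immunoprecipitation and immunoblotting, with Cdk5 input shown.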

Sprague-Dawley rats = assay: Fear conditioning in rats, chronic infusion into dorsal hippocampus; assay type: in vivo, rat; conditions: for conditioned fear response at 96 h: extinction trial, both groups (siP and scrambled) (Figure S4E)
In short: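 Two-month-old Sprague-Dawley rats received continuous bilateral dorsal hippocampal infusion by mini-osmotic pump, starting 24 h before training. Training: 2 min exploration, then a 30 s tone (90 dB, 10 kHz) co-terminating with a foot shock (2 s, 0.7 mA); 2 min more in the box. Context tests: 5 min at 24, 48, 72 and 96 h. Tone recall at 27 h in a novel vanilla context (3 min, then 3 min tone). Freezing was time-sampled every 5 s, blind. After extinction and pump expiry, rats were retrained (0.7 mA) and context-tested 24 h later.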

rats = assay: Nociception, pain threshold and motor reflexes; assay type: in vivo, rat; conditions: chronic infusion (Figure S4B and C)
In short: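 Rats received continuous bilateral infusion of the test peptide or a scrambled control into dorsal hippocampus by mini-osmotic pump, starting 24 h before fear conditioning. Nociception was scored as the foot-shock threshold that elicits flinching, jumping and vocalizing in the conditioning box; a tail flick test was also used. Scoring was blind. Data are mean ± SEM.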

[6] = test system: Thr75 DARPP-32 (Cdk5 substrate); assay: phospho-Thr75 DARPP-32 in acute brain slices; assay type: cell-based, mouse; conditions: acute striatal slices, NR2B siP (Figure S3C and D)
In short: (§1)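 Acute mouse striatal slices were treated in Mg2+-free Krebs buffer with polyarginine (R7)-tagged test peptide (0–100 μM, 0–180 min). Lysates were prepared with protease and phosphatase inhibitors and immunoblotted. For NR2B, P-S1116 was expressed as the P-S1116/total NR2B ratio; for DARPP-32, phospho-Thr75 was probed with total DARPP-32.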

GFP-NR2B = assay: Cell surface GFP-NR2B in dendrites of cultured hippocampal neurons; assay type: cell-based, rat; conditions: NR2B siP 2 μM, 30 min, vs control peptide (S1116A); n = 49–64 cells
NR2B [7] = assay: Cell surface biotinylation of NR2B in hippocampal slices; assay type: cell-based, mouse; conditions: n = 4
NR2B-Cdk5 interaction = assay: Pull-down of Cdk5 by recombinant GST-tagged NR2B in vitro; assay type: binding; conditions: n = 3
[8] = test system: Cdk5 (substrate inhibitor-1); assay: In vitro phosphorylation of inhibitor-1 by Cdk5; assay type: biochemical; conditions: Figure S3A
[9] = test system: Ser1116 of NR2B phosphorylated by Cdk5; assay: P-S1116 NR2B in acute striatal slices; assay type: cell-based; conditions: acute mouse striatal slices, NR2B siP (Figure S3C and D)
In short: as §1

NR2B or Cdk5 = assay: NR2B and Cdk5 expression levels in hippocampal slices; assay type: cell-based, mouse; conditions: NR2B siP
In short: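 Mouse hippocampal slices treated in Mg2+-free Krebs buffer with the test peptide (0–100 μM, 0–180 min) or a scrambled control peptide. NR2B–Cdk5 association was assessed by co-immunoprecipitation using 4 pooled slices per sample. NR2B and Cdk5 levels were immunoblotted, with loading shown.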

NMDAR/AMPAR EPSC = assay: NMDA/AMPA EPSC ratio in cortical slices; assay type: cell-based; conditions: cortical slices (pyramidal neurons), NR2B siP vs scrambled control; n = 12–16
[10] = test system: NR2B component of NMDAR EPSC; assay: Ifenprodil-sensitive NR2B component of NMDAR EPSC in slices; assay type: cell-based; conditions: slices incubated with NR2B siP vs scramble control; n = 6–7
Ser1116 of NR2B [11] = assay: P-S1116 in siP-infused hippocampal area CA1; assay type: in vivo; conditions: rat CA1, NR2B siP vs scramble control; n = 4
In short: (§2)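 Sprague-Dawley rats received continuous bilateral dorsal hippocampal infusion of test or scrambled peptide by osmotic pump. Epifluorescent CA1 tissue punches were immunoblotted, with protease and phosphatase inhibitors present. P-S1116 was expressed as the P-S1116/total NR2B ratio. Cell surface NR2B was measured from 4 pooled punches per condition.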

NR2B [12] = assay: NR2B cell surface expression in siP-infused hippocampal area CA1; assay type: in vivo; conditions: rat CA1, NR2B siP vs scramble control; 4 pooled tissue punches
In short: as §2

mice = assay: Fear conditioning in mice, acute infusion into dorsal hippocampus; assay type: in vivo, mouse
Ser1116 of NR2B [13] = assay: P-S1116 NR2B in CA1 after siP infusion and fear conditioning; assay type: in vivo; conditions: NR2B siP infusion (Figure S5A)
In short: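 Test peptide or control peptide was infused into dorsal hippocampus before fear conditioning. Animals were killed 1 h after training, and CA1 lysates were prepared with protease and phosphatase inhibitors. P-S1116 and total NR2B were measured by quantitative immunoblot and reported as the P-S1116/total NR2B ratio. Data are mean ± SEM.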

[14] = test system: NMDAR / NR2B component of NMDAR-EPSC; assay: Whole-cell voltage-clamp NMDAR-EPSC, CA1 pyramidal neurons in hippocampal slices; assay type: cell-based, mouse
In short: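 Acute mouse hippocampal slices were pretreated with vehicle or Cdk5 inhibitor. Whole-cell voltage-clamp recordings of synaptically evoked NMDAR-EPSCs were made from CA1 pyramidal neurons, first without and then with the NR2B blocker ifenprodil. The ifenprodil-sensitive part was taken as the NR2B component; decay kinetics were also measured.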

total NR2B = assay: Total NR2B levels in hippocampal slices; assay type: cell-based, mouse; conditions: acute hippocampal slices, NMDA 50 or 100 μM, 15 min
In short: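 Acute mouse hippocampal slices were exposed to NMDA (50 or 100 μM, 15 min) in Mg2+-free Krebs buffer. Lysates were prepared with protease and phosphatase inhibitors and immunoblotted for total NR2B.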

[15] = slices from Cdk5 cKO mice, NR2B siP 2 μM, 30 min, n = 3

Compound: C[C@@H](CN1CCC(Cc2ccccc2)CC1)[C@@H](O)c1ccc(O)cc1 [Ro25–6981]
- fEPSP slope, effect of NR2B siP in presence of Ro 25–6981 ([1]; n = 3): blocked
- contextual fear learning (NR2B [2]): impair contextual fear learning
- locomotor or anxiety-related behavior (NR2B [2]): but not locomotor or anxiety-related behavior

Compound: C=C1[C@@H](O)[C@@H]2O[C@]3(CC[C@H](/C=C/[C@@H](C)[C@@H]4CC(C)=C[C@@]5(O[C@H](C[C@@](C)(O)C(=O)O)CC[C@H]5O)O4)O3)CC[C@H]2O[C@@H]1[C@@H](O)C[C@H](C)[C@H]1O[C@@]2(CCCCO2)CC[C@H]1C [okadaic acid]
- ability of NMDA to reduce P-S1116 in presence of okadaic acid ([3]; hippocampal slices, PP2A/PP1 inhibitor okadaic acid + NMDA (Figure S2C)): attenuated

Compound: RRRSYFHKEDRPPRDK [scrambled, reference compound]
- in vitro phosphorylation of Ser1116 NR2B by Cdk5 [4]: did not attenuate Ser1116 phosphorylation in vitro
- in vitro phosphorylation of Ser1116 NR2B by Cdk5 ([4]; listed as scramble): no effect
- Cdk5-NR2B co-immunoprecipitation / interaction [5]: did not affect Cdk5-NR2B interactions
- conditioned fear response at 96 h (Sprague-Dawley rats; rats): extinguished by 96 h for both groups
- nociception, pain threshold, or motor reflexes (rats): neither NR2B siP, nor scrambled control affected nociception, pain threshold, or motor reflexes

Compound: RRPPRSPDHKRYFRDKE [NR2B siP]
- phosphorylation state of Thr75 DARPP-32 [6]: no effect
- cell surface GFP-NR2B levels, increase, siP (GFP-NR2B): 1.5 fold
- NR2B cell surface levels, increase, siP (NR2B [7]; NR2B siP 1 h, 100 μM): 3.3 fold
- NR2B cell surface levels (NR2B [7]; NR2B siP or Scramble 1 h, 100 μM, or CP681301 1 h, 50 μM): increased
- block of pull-down of Cdk5 by GST-tagged NR2B (NR2B-Cdk5 interaction): most potently blocked the pull-down of Cdk5; also recorded: dose-dependently disrupts NR2B-Cdk5 binding in vitro
- in vitro phosphorylation of Ser1116 NR2B by Cdk5 [4]: dose-dependently inhibits
- in vitro phosphorylation of inhibitor-1 [8]: did not inhibit
- P-S1116 in striatal slices [9]: time-dependently reduced P-S1116
- Cdk5-NR2B co-immunoprecipitation / interaction [5]: disrupts NR2B-Cdk5 interaction; also recorded: effectively blocked subsequent co-immunoprecipitation of Cdk5 and NR2B
- levels of NR2B or Cdk5 expression (NR2B or Cdk5): did not alter levels of NR2B or Cdk5 expression
- NMDA/AMPA EPSC ratio, increase (NMDAR/AMPAR EPSC): 1.8 fold
- ifenprodil-sensitive NR2B component of NMDAR EPSC, increase [10]: 1.5 fold
- fEPSP slope, effect of NR2B siP in presence of Ro 25–6981 ([1]; n = 3): did not show a significant effect
- fEPSP slope, steady state after washout, relative to control treated slices ([1]; hippocampal slices, after washout of NR2B siP (Pen siP), vs control peptide): 1.6 fold
- fEPSP slope in Cdk5 cKO, effect [1, 15]: almost absent in Cdk5 cKO mice
- fEPSP slope in Cdk5 cKO, increase [1, 15]: 1.2 fold
- P-S1116 in infused region (Ser1116 of NR2B [11]): reduces P-S1116
- NR2B cell surface expression (NR2B [12]): increases NR2B cell surface expression
- contextual memory enhancement during extinction trials (Sprague-Dawley rats; rats, 48 and 72 h after initial training (Figure S4D and E)): contextual memory enhancement persisted
- tone-induced freezing (Sprague-Dawley rats; rats, chronic infusion, 27 h after conditioning): no effect
- conditioned fear response at 96 h (Sprague-Dawley rats; rats): extinguished by 96 h for both groups
- contextual fear memory 24 h after re-training (Sprague-Dawley rats; rats, re-trained after extinction and expiration of pump (Figure S4F)): increased
- contextual fear memory (Sprague-Dawley rats; two-month-old rats, chronic infusion, n = 20): improved contextual fear memory
- nociception, pain threshold, or motor reflexes (rats): neither NR2B siP, nor scrambled control affected nociception, pain threshold, or motor reflexes
- freezing levels in context test, acute compared with chronic infusion (mice; 3 month-old mice, acute infusion): comparable to the levels observed with chronic infusion
- freezing in the tone test (mice; 3 month-old mice, acute infusion 90 min prior to conditioning, n = 6–10): not freezing to tone; also recorded: did not reveal any significant changes
- contextual fear memory, increase, aged mice (mice; 14 month-old mice, acute infusion 90 min prior to training, vs control peptide or non-infused cannulated controls (Figure S5B)): 1.7 fold
- P-S1116 NR2B in CA1 one hour post-training (Ser1116 of NR2B [13]): decreased P-S1116 NR2B in CA1 one hour post-training

Compound: CC(C(O)c1ccc(O)cc1)N1CCC(Cc2ccccc2)CC1 (stereo not shown) [ifenprodil]
- reduction of NMDAR-EPSC by ifenprodil in control slices ([14]; controls (vehicle), n = 6–7): 20%
- reduction of NMDAR-EPSC by ifenprodil in CP681301-treated slices ([14]; slices treated with CP681301, n = 6–7): 33%
- contextual fear learning (NR2B [2]): impair contextual fear learning
- locomotor or anxiety-related behavior (NR2B [2]): but not locomotor or anxiety-related behavior

Compound: CN[C@H](CC(=O)O)C(=O)O [NMDA, N-methyl-D-aspartate]
- P-S1116 normalized to total NR2B ([3]; acute hippocampal slices, NMDA 50 or 100 μM, 15 min, n = 4): dose-dependently attenuated P-S1116
- total NR2B levels (total NR2B): reduced total NR2B levels
